Source: paper PMC10786778 (Diabetes Therapy, 2023)
Entries after “also recorded” stand apart in the source; their conditions may differ. Where two headings read alike, the source gives them in different places.

Assays:
[1] = Plasma pharmacokinetics of HSK7653 after first and last oral dose; format: in vivo, human
[2] = system: glycosylated albumin (GA); experiment: Glycated albumin; format: in vivo, human
In short: (§1)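 48 Chinese adults with T2DM, untreated with hypoglycemic agents for 3 months, randomized double-blind to placebo or 10, 25 or 50 mg oral tablets. Dosing was once every 2 weeks for 12 weeks (six doses), with 240.0 mL water, fasted on days 1 and 29. Values were measured by each site's standard procedure, compared with baseline or placebo, and summarized descriptively (mean, SD, median, range).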

QT interval [3] = experiment: Plasma concentration QT analysis of single dose in healthy subjects; format: in vivo, human; settings: dose of 25 mg or less every two weeks
C-peptide = experiment: Serum C-peptide level; format: in vivo, human
In short: as §1

fasting plasma glucose = experiment: Fasting plasma glucose in T2DM patients; format: in vivo, human
In short: as §1

Safety and tolerability = format: in vivo, human
In short: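 Safety in 48 T2DM patients given placebo or 10/25/50 mg tablets orally every 2 weeks for 12 weeks, then 2 weeks of safety follow-up. Monitoring covered adverse events, physical examination, blood and urine routine, biochemistry, amylase and lipase, vital signs, 12-lead ECG and hypoglycemic events. ADR incidence was tabulated per dose group and graded by severity.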

glucagon = experiment: Plasma glucagon level; format: in vivo, human
[4] = mass balance study; ref CTR20201559; cited from earlier work
HbA1c = HbA1c change in T2DM patients; format: in vivo, human
In short: as §1

QT interval [5] = settings: cited from earlier work
[6] = day 85, 50 mg, among 11 subjects

In the case of `CS(=O)(=O)n1cc2c(n1)CN([C@@H]1C[C@H](N)[C@@H](c3cc(F)ccc3F)O[C@@H]1C(F)(F)F)C2` [HSK7653, (2R,3S,5R,6S)-2-(2,5-difluorophenyl)-5-[2-(methylsulfonyl)-2,6-dihydropyrrolo[3,4-c]pyrazol-5(4H)-yl]-6-(trifluoromethyl)-tetrahydro-2H-pyran-3-amine], the accumulation in vivo ([1]; 10–50 mg every two weeks) was “not accumulated in vivo; also recorded: did not accumulated in body”, the “mean Rac_AUC” value ([1]; 10–50 mg every two weeks) was 1.0–1.1 and the “mean Rac_Cmax” value ([1]; 10–50 mg every two weeks) was 0.9–1.0. It also gave a Tmax ([1]; human, plasma, oral, 10 mg, Tmax, median (min, max), multiple (last dose)) of 1 h, a Cmax ([1]; human, plasma, oral, 25 mg, Cmax, mean ± SD (CV%), multiple (last dose)) of 411 ng/mL and a Tmax ([1]; human, plasma, oral, 25 mg, Tmax, median (min, max), single (first dose)) of 2 h. The Vd/F ([1]; human, plasma, po) was 61.1 to 81.9 L, the half-life ([1]; human, plasma, po) was 64 to 87 h and the Tmax ([1]; human, plasma, po, median Tmax, dose range 10–50 mg) was 1 to 3 h. For the same compound, the “GA level lower than the baseline by” value ([2]; day 43, 10 mg) was 2.3%, the “mean GA value” ([2]; day 43, 10 mg) was 21.2% and the “GA level lower than the baseline by” value ([2]; day 43, 25 mg) was 0.8%. For the same compound, the “mean GA value” ([2]; day 43, 25 mg) was 21.0%, the “GA level higher than the baseline by” value ([2]; day 43, 50 mg) was 0.4% and the “mean GA value” ([2]; day 43, 50 mg) was 23.6%. The “mean GA value” ([2]; day 85, 10 mg) was 20.0%, the “mean GA value” ([2]; day 85, 25 mg) was 20.5% and the “mean GA value” ([2]; day 85, 50 mg) was 24.2%. For the same compound, the “risk of prolongation of QT interval” value (QT interval [3]) was “no significant risk of prolongation of QT interval”, the “level of C-peptide with increasing treatment time” value (C-peptide; 10 mg dose group) was “gradually increased to a similar level as the placebo group” and the “level of C-peptide compared with the placebo group” value (C-peptide; 25 and 50 mg dose groups) was “no significant change”. The “fasting blood glucose lower than baseline by” value (fasting plasma glucose; day 43, 10 mg) was 0.7 mmol/L, the “mean fasting blood glucose” value (fasting plasma glucose; day 43, 10 mg) was 9.2 mmol/L and the “fasting blood glucose lower than baseline by” value (fasting plasma glucose; day 43, 25 mg) was 0.5 mmol/L. The “mean fasting blood glucose” value (fasting plasma glucose; day 43, 25 mg) was 8.1 mmol/L, the “fasting blood glucose increased from baseline by” value (fasting plasma glucose; day 43, 50 mg) was 0.8 mmol/L and the “fasting blood glucose decreased compared with the baseline by” value (fasting plasma glucose; day 85, 10 mg) was 0.7 mmol/L. For the same compound, the “mean fasting blood glucose” value (fasting plasma glucose; day 85, 10 mg) was 9.2 mmol/L, the “fasting blood glucose decreased compared with the baseline by” value (fasting plasma glucose; day 85, 25 mg) was 0.2 mmol/L and the “mean fasting blood glucose” value (fasting plasma glucose; day 85, 25 mg) was 8.5 mmol/L. For the same compound, the “incidence of ADR” value (Safety and tolerability; 10 mg dose group) was 33.3%, the “incidence of TEAEs” value (Safety and tolerability; 10 mg dose group) was 58.3% and the “incidence of ADR” value (Safety and tolerability; 25 mg dose group) was 58.3%. The “incidence of TEAEs” value (Safety and tolerability; 25 mg dose group) was 91.7%, the “incidence of ADR” value (Safety and tolerability; 50 mg dose group) was 75.0% and the “incidence of TEAEs” value (Safety and tolerability; 50 mg dose group) was 83.3%. For the same compound, the serious adverse events (Safety and tolerability; 10–50 mg once every two weeks) was “no serious adverse events”, the “ADR incidence: anemia” value (Safety and tolerability; HSK7653 dose group total) was 5.6% and the “ADR incidence: decreased T wave amplitude of ECG” value (Safety and tolerability; HSK7653 dose group total) was 5.6%. The “ADR incidence: dizziness” value (Safety and tolerability; HSK7653 dose group total) was 2.8%, the “ADR incidence: dyspepsia” value (Safety and tolerability; HSK7653 dose group total) was 11.1% and the “ADR incidence: electrocardiogram T wave abnormal” value (Safety and tolerability; HSK7653 dose group total) was 8.3%. The “ADR incidence: hyperbilirubinemia” value (Safety and tolerability; HSK7653 dose group total) was 5.6%, the “ADR incidence: hyperlipidemia” value (Safety and tolerability; HSK7653 dose group total) was 8.3% and the “ADR incidence: hypertriglyceridemia” value (Safety and tolerability; HSK7653 dose group total) was 11.1%. For the same compound, the “ADR incidence: increased blood bilirubin” value (Safety and tolerability; HSK7653 dose group total) was 5.6%, the “ADR incidence: positive urine red blood cells” value (Safety and tolerability; HSK7653 dose group total) was 5.6% and the “ADR incidence: upper respiratory tract infection” value (Safety and tolerability; HSK7653 dose group total) was 5.6%. For the same compound, the “ADR incidence: urinary tract infection” value (Safety and tolerability; HSK7653 dose group total) was 8.3%, the “ADR incidence: white blood cells urine positive” value (Safety and tolerability; HSK7653 dose group total) was 8.3% and the “ADR incidence: prolonged QT interval of ECG” value (Safety and tolerability; HSK7653 dose group total (4/36)) was 11.1%. The tolerability (Safety and tolerability; doses of 10–50 mg, Chinese T2DM subjects) was “well tolerated and safe”, the “glucagon level with increasing treatment time” value (glucagon; 10 mg dose group, 90–180 min after meal) was “gradually decreased to below the level of the placebo group” and the “glucagon level compared with the placebo group” value (glucagon; 25 and 50 mg dose groups, during treatment) was “lower than the placebo group during treatment”. The fecal excretion [4] was 7.4%, the “hepatic metabolism, metabolites in feces” value [4] was 5.7% and the “hepatic metabolism, metabolites in urine” value [4] was 9.7%. For the same compound, the renal excretion [4] was 68.1%, the “HbA1c, Mean ± SD” value (HbA1c; Day 43, 10 mg) was 7.7 ± 0.4 and the “HbA1c, Mean ± SD” value (HbA1c; Day 43, 25 mg) was 7.5 ± 0.6. The “HbA1c, Mean ± SD” value (HbA1c; Day 43, 50 mg) was 8.3 ± 1.0, the “HbA1c, Mean ± SD” value (HbA1c; Day 85, 10 mg) was 7.3 ± 0.3 and the “HbA1c, Mean ± SD” value (HbA1c; Day 85, 25 mg) was 7.4 ± 0.7. For the same compound, the “HbA1c, Mean ± SD” value (HbA1c; Day 85, 50 mg) was 8.4 ± 1.1, the “subjects with HbA1c decreased significantly” value (HbA1c; [6]) was 5 subjects and the “subjects with HbA1c increased compared with baseline” value (HbA1c; [6]) was 6 subjects.

In the case of `Cc1cc(N2CCN([C@@H]3CN[C@H](C(=O)N4CCSC4)C3)CC2)n(-c2ccccc2)n1` [Teneligliptin], the “effect on QT interval” value (QT interval [5]; only at 4 times the normal dose (160.0 mg/day)) is given as “significantly prolonged the QT interval”.

In the case of `CC#CCn1c(N2CCC[C@@H](N)C2)nc2c1c(=O)n(Cc1nc(C)c3ccccc3n1)c(=O)n2C` [linagliptin], the “effect on QTc interval” value (QT interval [5]; doses of 5 and 100 mg, compared with placebo) is given as “did not increase the QTc interval”.

In the case of `N[C@@H](CC(=O)N1CCn2c(nnc2C(F)(F)F)C1)Cc1cc(F)c(F)cc1F` [sitagliptin], the “effect on QTc interval” value (QT interval [5]; clinical dose 100 mg) is given as “does not correlate with an increase in QTc interval” and the “effect on QT interval” value (QT interval [5]; super-therapeutic dose of 800 mg, clinical significance not significant) is given as “the QT interval is prolonged”.
